Laboratory results reported in ChEMBL document CHEMBL4825779, “Sulfur Analogues of Tyrosine in the Development of Triazene Hybrid Compounds: A New Strategy against Melanoma” (ACS Med Chem Lett, 2021).

T1: Tyrosinase (Agaricus bisporus, UniProt O42713)
T1 sequence (O42713 whole entry): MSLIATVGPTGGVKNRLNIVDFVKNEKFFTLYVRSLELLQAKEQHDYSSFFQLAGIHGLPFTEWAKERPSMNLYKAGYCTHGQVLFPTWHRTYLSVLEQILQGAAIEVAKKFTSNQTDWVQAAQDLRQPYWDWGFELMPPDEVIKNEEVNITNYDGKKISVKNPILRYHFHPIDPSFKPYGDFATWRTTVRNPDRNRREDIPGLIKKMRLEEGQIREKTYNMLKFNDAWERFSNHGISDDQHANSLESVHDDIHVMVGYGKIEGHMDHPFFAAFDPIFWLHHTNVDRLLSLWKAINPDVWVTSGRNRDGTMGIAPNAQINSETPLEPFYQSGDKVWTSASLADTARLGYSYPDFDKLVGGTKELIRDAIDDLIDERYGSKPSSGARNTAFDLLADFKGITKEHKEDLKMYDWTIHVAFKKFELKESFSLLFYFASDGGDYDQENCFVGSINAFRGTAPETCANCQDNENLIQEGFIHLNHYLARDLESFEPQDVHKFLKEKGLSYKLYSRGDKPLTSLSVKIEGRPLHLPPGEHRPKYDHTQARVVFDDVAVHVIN


Experiments:
[1] = 1-Octanol/phosphate buffer apparent partition coefficient, logP of the compound measured after 30 mins by HPLC analysis; type: physicochemical
[2] = Half life of the compound in PBS buffer at pH 7.4 by HPLC analysis; type: physicochemical
Summary of the method: (§1)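 Stability run at 37 °C in PBS pH 7.4 or 80% human plasma. HPLC followed loss of parent and appearance of hydrolysis products over at least 3 half-lives. Decay fitted pseudo-first-order: kobs taken as the slope of ln(concentration) vs time, and t1/2 calculated from kobs.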

[3] = Half life in 80% human plasma by HPLC analysis; type: ADME, cell-free; summary of the method: as §1
Tyrosinase [4] = target: T1, Tyrosinase; assay: Substrate activity at mushroom tyrosinase assessed as half-life of the compound by HPLC analysis; type: ADME
Summary of the method: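 Incubated with mushroom tyrosinase at 100 units/mL. Reaction followed by HPLC to derive substrate half-life (min).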

[5] = Cytotoxicity against human MNT-1 cells assessed as reduction in cell viability incubated for 72 hrs by MTS assay; type: functional, cell-based; settings: MNT-1, 72 h
Summary of the method: (§2)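 Cell lines: MNT-1 and A375 (human melanoma), B16F10 (murine melanoma) and HaCaT (human keratinocytes). Compounds incubated with cells for 72 h; IC50 reported in μM.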

B16-F10 = assay: Cytotoxicity against mouse B16-F10 cells assessed as reduction in cell viability incubated for 72 hrs by MTS assay; type: functional, cell-based; settings: B16-F10, 72 h; summary of the method: as §2
HaCaT = assay: Cytotoxicity against human HaCaT cells assessed as reduction in cell viability incubated for 72 hrs by MTS assay; type: cell-based; summary of the method: as §2
[6] = Selectivity index, ratio of IC50 for human HaCaT cells to IC50 for human MNT-1 cells by MTS assay
[7] = Selectivity index, ratio of IC50 for human HaCaT cells to IC50 for mouse B16-F10 cells by MTS assay; type: toxicity; settings: HaCaT cells and B16-F10 cells, read-out: Ratio IC50
Summary of the method: (§3)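 Human HaCaT keratinocytes and the melanoma line (human A375 or murine B16F10) were each incubated with compound for 72 h, and IC50 was determined in each line. Selectivity index is HaCaT IC50 divided by melanoma-line IC50.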

[8] = Selectivity index, ratio of IC50 for human HaCaT cells to IC50 for human cells by MTS assay
A-375 = assay: Cytotoxicity against human A-375 cells assessed as reduction in cell viability incubated for 72 hrs by MTS assay; type: functional, cell-based; settings: A-375, 72 h; summary of the method: as §2
Tyrosinase [9] = target: T1, Tyrosinase; assay: Drug metabolism assessed as mushroom tyrosinase-mediated drug oxidation by measuring dihydroxylated metabolite formation with m/z 408 by mass spectrometry; type: ADME
Tyrosinase [10] = target: T1, Tyrosinase; assay: Drug metabolism assessed as mushroom tyrosinase-mediated drug oxidation by measuring dihydroxylated metabolite formation with m/z 410 by mass spectrometry; type: ADME
[11] = Selectivity index, ratio of IC50 for human HaCaT cells to IC50 for human A-375 cells by MTS assay; summary of the method: as §3
Tyrosinase [12] = target: T1, Tyrosinase; assay: Drug metabolism assessed as mushroom tyrosinase-mediated drug oxidation by measuring compound 18c formation measured after 0.5 to 4 mins by HPLC analysis; type: ADME; settings: time 0.5-4 min
Tyrosinase [13] = target: T1, Tyrosinase; assay: Drug metabolism assessed as mushroom tyrosinase-mediated drug oxidation by measuring 3-(4-cyanophenyl)-N-(2-(3,4-dioxocyclohexa-1,5-dienylthio)ethyl)-1-methyltriaz-2-ene-1-carboxamide formation measured after 2 hrs by HPLC analysis; type: ADME
[14] = Hepatotoxicity in rat liver microsomes assessed as GSH depletion measured after 180 mins by Ellman's method; type: toxicity, Microsome; settings: 3 h
[15] = Drug metabolism in rat liver microsomes assessed as CYP450-mediated o-quinone formation measured after 3 hrs by HPLC analysis; type: ADME, Microsome
Tyrosinase [16] = target: T1, Tyrosinase; assay: Drug metabolism assessed as mushroom tyrosinase-mediated drug oxidation by measuring dihydroxylated metabolite formation with m/z 344 by mass spectrometry; type: ADME
[17] = substrate: CCOC(=O)c1ccc(/N=N/N(C)C(=O)NCCSc2ccc(O)cc2)cc1; assay: (§4) Substrate activity at mushroom tyrosinase assessed as Km by Michaelis-Menten based analysis; type: ADME, Agaricus bisporus
[18] = substrate: CN(/N=N/c1ccc(C#N)cc1)C(=O)NCCSc1ccc(O)cc1; assay: as §4; type: ADME, Agaricus bisporus
[19] = substrate: Cc1ccc(/N=N/N(C)C(=O)NCCSc2ccc(O)cc2)cc1; assay: as §4; type: ADME, Agaricus bisporus

Molecule	half-life [2]	half-life [3]	half-life (Tyrosinase [4])	IC50 [5]	IC50 (B16-F10)	IC50 (HaCaT)	Ratio IC50 [6]	selectivity ratio [7]	IC50 (A-375)	Ratio IC50 [11]	other results
CC(=O)c1ccc(/N=N/N(C)C(=O)NCCSc2ccc(O)cc2)cc1	> 240 h	61.6 h	1 min	> 75 µM	> 75 µM	> 150 µM	2	2			logD at 0.5 h [1]: 3.44; Ratio IC50 [8]: 2
NCCSc1ccc(O)cc1				42.8 µM	> 75 µM	> 125 µM	>=3				
CN=NNc1ccc(C(C)=O)cc1				> 75 µM	> 75 µM	> 130 µM					
CN(/N=N/c1ccc(Br)cc1)C(=O)CCSc1ccc(O)cc1	106 h	8.3 h	2.1 min	> 75 µM	> 75 µM		2	2	55 µM	2	Drug metabolism (Tyrosinase [9]): Metabolite_Detected; Drug metabolism (Tyrosinase [10]): Metabolite_Detected
CCOC(=O)c1ccc(/N=N/N(C)C(=O)CCSc2ccc(O)cc2)cc1	130 h	6.57 h		> 75 µM	> 75 µM		2	2	61 µM	2	
CN(/N=N/c1ccc(C#N)cc1)C(=O)NCCSc1ccc(O)cc1	> 240 h	74 h	0.5 min	> 75 µM	> 75 µM	> 150 µM	2	2			logD at 0.5 h [1]: 3.49; Drug metabolism (Tyrosinase [12]): Metabolite_Detected; Drug metabolism (Tyrosinase [13]): Metabolite_Notdetected; Ratio IC50 [8]: 2
CN/N=N/c1ccc(Br)cc1				> 60 µM	> 60 µM	> 60 µM					
CN=NNc1ccc(C#N)cc1				> 60 µM	> 60 µM	> 60 µM					
CCOC(=O)c1ccc(/N=N/NC)cc1				> 60 µM	> 60 µM	> 60 µM					
CN(/N=N/c1ccc(Cl)cc1)C(=O)CCSc1ccc(O)cc1					> 75 µM	> 75 µM	2	2	> 75 µM	2	
Cn1nnc2c(C(N)=O)ncn2c1=O [TEMOZOLOMIDE]				> 75 µM	> 75 µM	> 75 µM			> 75 µM		
Tyrosinase (Agaricus bisporus) (protein) MSLIATVGPTGGVKNRLNIVDFVKNEKFFTLYVRSLELLQAKEQHDYSSFFQLAGIHGLPFTEWAKERPSMNLYKAGYCTHGQVLFPTWHRTYLSVLEQILQGAAIEVAKKFTSNQTDWVQAAQDLRQPYWDWGFELMPPDEVIKNEEVNITNYDGKKISVKNPILRYHFHPIDPSFKPYGDFATWRTTVRNPDRNRREDIPGLIKKMRLEEGQIREKTYNMLKFNDAWERFSNHGISDDQHANSLESVHDDIHVMVGYGKIEGHMDHPFFAAFDPIFWLHHTNVDRLLSLWKAINPDVWVTSGRNRDGTMGIAPNAQINSETPLEPFYQSGDKVWTSASLADTARLGYSYPDFDKLVGGTKELIRDAIDDLIDERYGSKPSSGARNTAFDLLADFKGITKEHKEDLKMYDWTIHVAFKKFELKESFSLLFYFASDGGDYDQENCFVGSINAFRGTAPETCANCQDNENLIQEGFIHLNHYLARDLESFEPQDVHKFLKEKGLSYKLYSRGDKPLTSLSVKIEGRPLHLPPGEHRPKYDHTQARVVFDDVAVHVIN											Km [17]: 64 µM; Km [18]: 64 µM; Km [19]: 64 µM

More lines, main results first:

half-life [2]	half-life [3]	half-life (Tyrosinase [4])	Molecule	IC50 [5]	IC50 (B16-F10)	IC50 (HaCaT)	Ratio IC50 [6]	selectivity ratio [7]	IC50 (A-375)	Ratio IC50 [11]	other results
> 240 h	88.5 h	1.9 min	Cc1ccc(/N=N/N(C)C(=O)NCCSc2ccc(O)cc2)cc1	74.1 µM	78.3 µM	> 130 µM	2	2			logD at 0.5 h [1]: 4.21; Ratio IC50 [8]: 2
> 240 h	105 h	0.5 min	CN(/N=N/c1ccc(Br)cc1)C(=O)NCCSc1ccc(O)cc1	> 75 µM	> 75 µM	> 150 µM	2	2			logD at 0.5 h [1]: 3.95; Activity [14]: Non-Toxic; Drug metabolism [15]: Metabolite_Notdetected; Ratio IC50 [8]: 2
139 h	4.9 h		CC(=O)c1ccc(/N=N/N(C)C(=O)CCSc2ccc(O)cc2)cc1	> 75 µM	> 75 µM		2	2	> 75 µM	2	
86.4 h	2.99 h		CN(/N=N/c1ccc(C#N)cc1)C(=O)CCSc1ccc(O)cc1	> 75 µM	> 75 µM		2	2	> 75 µM	2	
101 h	8.7 h	2.3 min	Cc1ccc(/N=N/N(C)C(=O)CCSc2ccc(O)cc2)cc1		> 75 µM	45.8 µM	2	2	47 µM	<1	Drug metabolism (Tyrosinase [16]): Metabolite_Detected
